Screening data (PubChem)
Cardiac RTF inh = cardiac RTF calcium desensitization; P19429+P45379; IANBD-labeled cardiac RTF, Ca2+ fluorescence; inhibition, % at 7.15 µM; hit rate 0.12% among 340,000; AID 493244;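 active means inhibition above the mean inhibition of all tested compounds plus 3 SD, cut at about 17% in these data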;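 further: assay run at fixed EC70 calcium of 1.6 mM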
Tn7 DDE FP = inhibitors of Tn7 peptide binding to human fibrin DD(E); P02675; FP displacement of FITC-Tn7 peptide from fibrin DD(E); 0% = median of compound wells per plate; inhibition, % at 8.3 µM; hit rate 0.13% among 370,000; AID 720508;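 active means inhibition above the mean of compounds falling within the control limits plus 3 SD of them, cut at about 14% in these data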;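 further: 0% = plate median of compound wells and 100% = 10 µM Aha-Tn7 peptide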
Target sequence (P02675 whole entry, looked up): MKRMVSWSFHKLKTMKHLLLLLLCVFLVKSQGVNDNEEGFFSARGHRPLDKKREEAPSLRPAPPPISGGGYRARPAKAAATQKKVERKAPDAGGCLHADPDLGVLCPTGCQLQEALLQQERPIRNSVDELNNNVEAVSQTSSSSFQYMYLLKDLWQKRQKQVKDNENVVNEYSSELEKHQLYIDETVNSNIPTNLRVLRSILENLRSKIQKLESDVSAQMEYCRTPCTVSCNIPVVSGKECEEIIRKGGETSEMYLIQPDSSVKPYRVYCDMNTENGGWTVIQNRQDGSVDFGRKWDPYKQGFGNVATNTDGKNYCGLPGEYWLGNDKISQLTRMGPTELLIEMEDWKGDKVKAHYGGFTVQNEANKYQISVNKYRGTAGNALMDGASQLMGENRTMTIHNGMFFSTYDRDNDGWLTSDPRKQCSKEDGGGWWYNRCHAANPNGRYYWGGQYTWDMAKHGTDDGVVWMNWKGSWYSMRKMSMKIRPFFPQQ
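assay system = human clot-derived fibrin DD(E) complex | quantity = Fibrin-DD(E) at 2 µM final | timing = 10 min preincubation, 3 h with tracer, room temperature | signal = fluorescence polarization | measure = percent inhibition | benchmarks = high control wells with 10 µM unlabelled Aha-Tn7 peptide (full inhibition) | replicates = singlicate testing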
CRFR2-BP ag = CRF-BP/CRF-R2 complex agonism | HEK293 CRF-R2/CRF-BP, calcium dye fluorescence (FLIPR); percent of saturating CRF peptide response | hit rate 0.46% among 350,000 | activation, % at 13.2 µM | AID 588473;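 active means activation of at least 50%, plus an integration ratio under a set limit after plate pattern correction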;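 further: plate controls were neutral control wells without compound for no effect and CRF at EC100 for full effect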
DDE Tn6 FP inh = disrupts Tn6 cyclic peptide binding to fibrin D-Dimer-E complex | P02675 | Fibrin DD(E) TRITC-Tn6 fluorescence polarization displacement | inhibition, % at 8.3 µM | hit rate 0.21% among 370,000;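 active means inhibition above a per-campaign cutoff: mean of compounds within control limits plus 3 SD, cut at about 15% in these data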;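 further: 0% = median of all compound wells on the plate and 100% = blocking peptide control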
CRFR2-BP antag = CRF-BP/CRF-R2 complex antagonism; inhibition, % at 11.8 µM; HEK293 CRF-R2/CRF-BP, CRF-induced calcium fluorescence; AID 588475; hit rate 0.59% among 350,000;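 active means inhibition of the ligand-induced calcium signal above about 50% at the single tested concentration, limit read from the data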
cardiac RTF act = increases calcium sensitivity of human cardiac regulated thin filaments; P19429+P45379; IANBD-labeled TnC RTF fluorescence at EC20 calcium; 0% EC20 calcium, 100% full calcium; activation, % at 7.2 µM; hit rate 0.24% among 340,000; AID 493008;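 active means activation above the mean over all tested compounds plus 3 SD, cut at about 30% in these data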;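 further: rise in fluorescence read as greater calcium sensitivity of cardiac thin filaments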
Starred values were filed as active, the others as inactive; x = not tested or not shown. The list is not random: actives were taken first. Their share in the collection is about 1.4%.

SMILES	Cardiac RTF inh	Tn7 DDE FP	CRFR2-BP ag	DDE Tn6 FP inh	CRFR2-BP antag	cardiac RTF act
O=c1ccn([C@@H]2O[C@H](CNCc3c(OCc4ccccc4F)ccc4ccccc34)[C@@H](O)[C@H]2O)c(=O)[nH]1	x	-5	x	-4	x	x
COC(=O)C1=C(C)N(C)C(C)=C(C(=O)OC)C1c1ccc(F)c(Br)c1	1	0	-8	4	55*	-3
Cc1ccc(C(=O)NC(=S)NNC(=O)c2ccccc2)cc1	-3	1	121*	4	34	-5
O=[N+]([O-])c1ccc(N(c2ccccc2)c2ccccc2)cc1	-24	2	54*	-1	-38	22
CN(C(=O)COC(=O)CCc1nc2ccccc2c(=O)[nH]1)C1CCS(=O)(=O)C1 (stereo not given)	2	-4	1	3	53*	5
Cc1cccc(C)c1NC(=O)C(c1ccc(C#N)cc1)n1c(=O)c(-c2cc3ccccc3[nH]2)nc2ccccc21 (stereo not given)	x	-9	x	-6	x	x
Cc1cccc(NS(=O)(=O)c2cccc(C(=O)N3CCN(c4ccccn4)CC3)c2)c1	3	1	-2	0	115*	-4
O=Cc1c(N2CCN(CCO)CC2)nc2ccccn2c1=O	-6	3	128*	9	-85	4
Cc1ccc2nc(/C(C#N)=C\c3ccc(N4CCOCC4)o3)[nH]c2c1	-133	6	7	-2	14	152*
CCCC(=O)N1CCCC1(C)C(=O)NCc1c(F)ccc(C)c1F (stereo not given)	x	1	x	-6	x	x
C[C@H]1[C@@H](N(C)CC2CCCCC2)CC[C@@]23CCCN2C(=O)CCC[C@@H]13	x	-1	x	1	x	x
Cc1cccc(-c2noc(C(C)NC(=O)c3ccco3)n2)c1 (stereo not given)	-22	0	1	0	108*	-8
C[C@H](O)[C@@H]1CN2CCc3ccc(N4CCOCC4)cc3[C@@H]2C[C@@H]1N(C)C(=O)c1ccccc1F	x	0	x	-12	x	x
CN1CCc2c(sc3c2C(=O)NC(c2ccccn2)N3)C1 (stereo not given)	-28	12	11	28*	-6	18
COc1ccccc1NC(=O)CN1C(=O)CCS(=O)(=O)c2ccccc21	-8	-4	-3	0	84*	1
COc1ccc(N/C(N)=N/c2nc(C)cc(C)n2)cc1	x	4	70*	3	-85	x
CCCCNc1ccc2c(c1)OC[C@@H](CC(C)C)NS2(=O)=O	x	-4	x	2	x	x
N#C/C(=C(/O)COc1ccc(Cl)cc1)c1nc2ccccc2s1	-5	-9	70*	-8	72*	-4
O=C(CCN1CCCC1)c1cccs1	-5	-5	0	4	6	1
CN1C/C(=C/c2ccncc2)C(=O)/C(=C/c2ccncc2)C1	-16	-1	1	1	2	-3
C=CCNC(=S)NNC(=O)c1ccc(OCC)cc1	6	2	7	-1	109*	0
O=C1OC(c2ccc3c(c2)OCO3)N(C(=O)c2ccc(Cl)c(Cl)c2)c2ccccc21 (stereo not given)	0	-7	6	-13	-6	-4
CCOC(=O)C1CCCN(C(=O)c2cccc(S(=O)(=O)N(Cc3ccccc3)c3ccccc3OC)c2)C1 (stereo not given)	-2	-7	-2	5	51*	-8
CCOc1cccc(CNc2ccc(O)cc2)c1OCc1ccccc1Cl	-16	4	0	16*	19	7
C[C@@H]1CN([C@H](C)CO)C(=O)CCCn2nncc2CO[C@H]1CN(C)Cc1ccncc1	x	-1	0	-11	-6	x
